Experimental data: ChEMBL document CHEMBL3351536, “A new avenue toward androgen receptor pan-antagonists: C2 sterically hindered substitution of hydroxy-propanamides” (J Med Chem, 2014)
Activity calls are given as the source filed them. The calls are words filed in the database; no cut-off is given here.

Key:
[1] = target: T1, Androgen receptor (Homo sapiens) (UniProt P10275); assay: Inhibition of androgen receptor in R1881-stimulated human LNCAP cells assessed as reduction in PSA mRNA level at 0.5 to 20 uM after 24 hrs by RT-PCR analysis; type: cell-based
T1 sequence (whole entry): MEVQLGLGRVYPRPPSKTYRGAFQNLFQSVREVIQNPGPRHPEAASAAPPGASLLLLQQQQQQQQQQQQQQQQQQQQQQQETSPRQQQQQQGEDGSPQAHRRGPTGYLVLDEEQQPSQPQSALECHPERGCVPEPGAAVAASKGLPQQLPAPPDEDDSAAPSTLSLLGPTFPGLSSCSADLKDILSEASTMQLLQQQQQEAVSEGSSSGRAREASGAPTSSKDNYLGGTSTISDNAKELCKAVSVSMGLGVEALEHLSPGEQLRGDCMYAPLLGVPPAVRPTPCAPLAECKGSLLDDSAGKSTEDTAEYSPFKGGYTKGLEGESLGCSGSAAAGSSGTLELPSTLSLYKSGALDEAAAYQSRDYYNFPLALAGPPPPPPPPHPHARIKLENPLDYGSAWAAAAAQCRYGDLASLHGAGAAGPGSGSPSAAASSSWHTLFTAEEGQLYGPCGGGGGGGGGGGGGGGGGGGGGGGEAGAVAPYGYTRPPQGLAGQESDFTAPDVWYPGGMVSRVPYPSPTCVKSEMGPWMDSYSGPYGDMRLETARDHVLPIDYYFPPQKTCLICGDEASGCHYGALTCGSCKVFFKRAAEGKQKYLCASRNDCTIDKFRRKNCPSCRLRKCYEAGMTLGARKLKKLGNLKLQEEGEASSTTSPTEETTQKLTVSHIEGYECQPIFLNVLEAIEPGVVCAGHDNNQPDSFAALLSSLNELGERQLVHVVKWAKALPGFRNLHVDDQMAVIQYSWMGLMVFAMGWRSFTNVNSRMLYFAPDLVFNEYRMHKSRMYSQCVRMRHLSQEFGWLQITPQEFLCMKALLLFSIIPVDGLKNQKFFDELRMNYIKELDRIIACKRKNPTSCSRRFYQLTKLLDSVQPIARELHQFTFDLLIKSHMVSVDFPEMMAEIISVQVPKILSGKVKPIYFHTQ

[2] = system: VCaP; assay: Antitumor activity against human VCaP cells xenografted in CD-1 nu/nu mouse assessed as tumor regression at 10 mg/kg, po for 4 consecutive weeks starting on day 35 of tumor implantation measured after 100 days; type: functional, organism-based; design: dose 10 mg/kg
Outline: (§1)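 Male CD-1 nu/nu mice, 5–6 weeks old, injected s.c. in the flank with 10⁶ VCaP cells in 50% Matrigel/50% serum-free medium. When tumors reached 50–100 mg, mice were randomized, 5 per group. Daily oral gavage at 10 mg/kg for 4 weeks in 80% PEG-400/20% Tween-80; controls got vehicle. Tumor weight from caliper (a×b²/2) three times weekly; body weight monitored.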

[3] = target: T1, Androgen receptor (Homo sapiens); assay: Displacement of [3H]R1881 from androgen receptor in human LNCAP cells at 2 uM after 24 hrs by liquid scintillation counting; type: cell-based
[4] = system: DU-145; assay: Cytotoxicity against human DU145 cells after 144 hrs by SRB assay; type: cell-based; conditions: du-145, 144 h
Outline: (§2)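 Cells exposed for 144 h starting 24 h after seeding, 5000 cells/well. SRB assay with OD read at 490 nm. Growth inhibition calculated as (ODtreated−ODzero)/(ODcontrol−ODzero)×100; OD below ODzero counted as cell killing. Octuplicate wells, three independent experiments; IG50 and LC50 taken from this calculation.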

[5] = target: T1, Androgen receptor (Homo sapiens); assay: Inhibition of androgen receptor in human LNCAP cells assessed as reduction in PSA mRNA level at 0.5 to 20 uM after 24 hrs by RT-PCR analysis; type: cell-based
[6] = system: LNCaP; assay: Inhibition of R1881-induced DNA synthesis in human LNCAP cells at 10 to 20 uM after 18 hrs by BrdU incorporation assay; type: functional, cell-based
Outline: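 Quiescent LNCaP cells on coverslips treated 18 h with 10 nM R1881 ± compound (10 or 20 μM), then pulsed with 100 μM BrdU. Incorporation scored by anti-BrdU immunofluorescence as % of total nuclei.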

[7] = system: LNCaP; assay: Inhibition of R1881-induced migration of human LNCAP cells at 10 uM after 24 hrs by wound-healing assay; type: functional, cell-based
Outline: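 Confluent quiescent LNCaP monolayers scratched, washed, and given 10 nM R1881 ± 10 μM compound for 24 h. Wound closure assessed from phase-contrast images; four experiments.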

[8] = system: LNCaP; assay: Inhibition of R1881-induced migration of human LNCAP cells at 10 uM by transwell assay; type: functional, cell-based
Outline: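 Quiescent LNCaP cells on collagen-coated transwell filters, 24 h after seeding, treated with 10 nM R1881 ± 10 μM compound. Migrated cells stained with Hoechst and counted by fluorescence microscopy; data given as relative increase in migrated cells.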

[9] = system: LNCaP; assay: Growth inhibition of (R)-bicalutamide-resisitant human LNCAP cells after 144 hrs by SRB assay; type: functional; outline: as §2
[10] = system: CWR22R; assay: Inhibition of cell survival in human CWR22Rv1 cells after 144 hrs by TUNEL assay; type: functional, cell-based; conditions: 22Rv1, 144 h
[11] = Cytotoxicity against human PC3 cells after 144 hrs by SRB assay; type: cell-based; conditions: pc-3, 144 h; outline: as §2
[12] = system: LNCaP; assay: Cytotoxicity against human LNCAP cells expressing mutant androgen receptor assessed as reduction in cell viability; type: cell-based
[13] = Inhibition of cell survival in human VCaP cells after 144 hrs by TUNEL assay; type: cell-based
Outline: (§3)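 Cells treated 144 h starting 24 h after seeding. Fixed in 1% paraformaldehyde then 70% ethanol, labeled with TUNEL mix (TdT, FITC-dUTP) for 60 min at 37 °C, counterstained with propidium iodide/RNase, and analyzed by flow cytometry for % apoptotic cells. For LNCaP and LNCaP-AR, compounds at 20 μM, three independent experiments.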

[14] = system: Mus musculus; assay: Toxicity in human VCaP cells xenografted CD-1 nu/nu mouse assessed as body weight loss at 10 mg/kg, po for 4 consecutive weeks starting on day 35 of tumor implantation measured up to 100 days; type: organism-based; design: dose 10 mg/kg, route oral; conditions: in vivo, 2400 h; outline: as §1
[15] = system: LNCaP; assay: Induction of apoptosis in human LNCAP cells expressing mutant androgen receptor at 20 uM after 144 hrs by TUNEL assay; type: cell-based; outline: as §3
[16] = Growth inhibition of human VCaP cells after 144 hrs by SRB assay; type: functional; outline: as §2
[17] = system: LNCaP-AR; assay: Induction of apoptosis in human LNCaP-AR cells expressing wild-type androgen receptor at 20 uM after 144 hrs by TUNEL assay; type: functional; outline: as §3
[18] = target: T1, Androgen receptor (Homo sapiens); assay: Displacement of [3H]R1881 from androgen receptor in human LNCAP cells at 1 uM after 24 hrs by liquid scintillation counting; type: cell-based
[19] = system: LNCaP; assay: Growth inhibition of human LNCAP cells expressing mutant androgen receptor after 144 hrs by SRB assay; type: cell-based; conditions: Homo sapiens, LNCaP, read-out: GI50; outline: as §2
[20] = Cytotoxicity against african green monkey COS7 cells; type: cell-based; conditions: chlorocebus aethiops, cos-7
[21] = system: VCaP; assay: Antitumor activity against human VCaP cells xenografted in CD-1 nu/nu mouse assessed as tumor regression at 10 mg/kg, po for 4 consecutive weeks starting on day 35 of tumor implantation measured after 60 days; type: functional, organism-based; design: dose 10 mg/kg; outline: as §1
[22] = target: T1, Androgen receptor (Homo sapiens); assay: Effect on nuclear import of wild-type human androgen receptor expressed in COS7 cells at 10 uM after 1 hr by immunofluorescence analysis; type: cell-based; conditions: COS-7
Outline: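 Cos-7 cells on coverslips made quiescent, transfected with 1 μg pSG5-hAR, then stimulated with 10 nM R1881 for 60 min ± compounds. AR detected by immunofluorescence with anti-C19 antibody and Texas red secondary; nuclei stained with Hoechst.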

[23] = target: T1, Androgen receptor (Homo sapiens); assay: Inhibition of androgen receptor in R1881-stimulated (R)-bicalutamide-resisitant human LNCAP cells assessed as reduction in PSA mRNA level at 20 uM after 24 hrs by RT-PCR analysis; type: cell-based
Outline: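 LNCaP or LNCaP-Rbic cells (Rbic kept in 20 μM bicalutamide), 24 h after seeding, stimulated with 10 nM R1881 and treated 24 h with 10 or 20 μM compound. PSA mRNA measured by SYBR Green real-time RT-PCR in triplicate reactions, normalized to GAPDH and HPRT, expressed as fold over untreated. Two independent experiments.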

[24] = system: LNCaP; assay: Inhibition of cell survival in (R)-bicalutamide-resisitant human LNCAP cells after 144 hrs by TUNEL assay; type: cell-based; outline: as §3
[25] = system: LNCaP; assay: Effect on cell migration in serum-stimulated human LNCAP cells by transwell assay; type: ADME, cell-based
[26] = Inhibition of R1881-induced DNA synthesis in Androgen receptor-negative human DU145 cells at 10 to 20 uM after 18 hrs by BrdU incorporation assay; type: cell-based; conditions: du-145, 18 h
[27] = Growth inhibition of human LNCaP-AR cells expressing wild-type androgen receptor after 144 hrs by SRB assay; type: functional; outline: as §2

## N#Cc1ccc(C[C@](O)(CS(=O)(=O)c2ccc(F)cc2)C(=O)Nc2ccc(C#N)c(C(F)(F)F)c2)cc1
[1]
  inhibition: inactive
[2]
  Activity: Active
[3]
  inhibition: 65%
[4]
  Activity: Non-toxic
[5]
  inhibition: Active
[6]
  inhibition: Active
[7]
  inhibition: Active
[8]
  inhibition: Active
[9]
  GI50: 6.43 µM
[10]
  IC50: 5 µM
[11]
  Activity: Non-toxic
[12]
  Activity: Non-toxic
[13]
  Activity: Non-toxic
[14]
  Activity: Non-toxic
[15]
  Activity: Non-toxic
[16]
  GI50: 1420 nM
[17]
  Activity: inactive
[18]
  inhibition: 60%
[19]
  GI50: 1600 nM
[20]
  Activity: Non-toxic
[21]
  Activity: Active
[22]
  Activity: inactive
[23]
  inhibition: Active
[24]
  Activity: Non-toxic
[25]
  Activity: Non-toxic
[26]
  Activity: Non-toxic
[27]
  GI50: 4.9 µM
